# Experimental data taken from ChEMBL document CHEMBL3804775, “Development of a Potent, Specific CDK8 Kinase Inhibitor Which Phenocopies CDK8/19 Knockout Cells” (ACS Med Chem Lett, 2016).
# Active and inactive are the calls of the source. The calls are words filed in the database; no cut-off is given here.
# Legend:
# CDK8/Cyclin C = CDK8/Cyclin C (Homo sapiens, UniProt P49336); assay: Inhibition of full length human recombinant His-tagged CDK8/Cyclin C expressed in baculovirus expression system by fluorescence polarization assay
# Sequence of CDK8/Cyclin C (P49336 whole entry): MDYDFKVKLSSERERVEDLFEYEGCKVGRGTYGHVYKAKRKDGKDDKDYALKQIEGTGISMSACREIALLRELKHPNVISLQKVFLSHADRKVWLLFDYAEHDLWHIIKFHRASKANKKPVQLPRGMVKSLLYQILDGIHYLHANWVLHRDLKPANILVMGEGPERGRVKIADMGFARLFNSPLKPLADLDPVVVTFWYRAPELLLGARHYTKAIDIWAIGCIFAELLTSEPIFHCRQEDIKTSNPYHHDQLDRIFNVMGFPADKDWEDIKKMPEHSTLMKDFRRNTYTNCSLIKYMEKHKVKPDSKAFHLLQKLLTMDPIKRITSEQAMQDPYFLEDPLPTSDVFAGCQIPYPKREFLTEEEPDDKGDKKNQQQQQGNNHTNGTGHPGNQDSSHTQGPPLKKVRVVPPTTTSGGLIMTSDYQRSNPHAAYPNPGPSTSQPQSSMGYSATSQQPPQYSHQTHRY
# Sequence of CDK8/Cyclin C (P24863 whole entry, further chain): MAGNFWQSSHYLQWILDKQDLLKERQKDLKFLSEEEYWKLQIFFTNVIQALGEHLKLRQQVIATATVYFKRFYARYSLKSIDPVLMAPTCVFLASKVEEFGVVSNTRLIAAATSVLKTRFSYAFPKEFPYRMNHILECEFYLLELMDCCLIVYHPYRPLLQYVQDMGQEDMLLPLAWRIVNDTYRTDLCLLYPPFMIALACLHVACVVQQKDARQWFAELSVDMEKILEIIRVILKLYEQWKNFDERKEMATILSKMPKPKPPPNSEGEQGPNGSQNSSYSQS
# [1] = Permeability from apical to basolateral side in MDCK cells; format: ADME, cell-based, Canis lupus familiaris; conditions: dog, read-out: permeability
# [2] = Antiproliferative activity against human HCT116 cells after 72 hrs by Celltiter-Glo reagent based assay in presence of 10% fetal bovine serum; format: functional, cell-based; conditions: HCT-116, 72 h
# [3] = Antiproliferative activity against human HCT116 cells after 72 hrs by Celltiter-Glo reagent based assay in presence of 0.625% fetal bovine serum; format: functional, cell-based; conditions: HCT-116, 72 h
# [4] = Plasma protein binding in rat; format: ADME, cell-free; conditions: read-out: PPB (converted)
# [5] = Plasma protein binding in human; format: ADME, cell-free; conditions: read-out: PPB (converted)
# [6] = Plasma protein binding in mouse; format: ADME, cell-free; conditions: read-out: PPB (converted)
# [7] = Kinetic solubility in DMSO/phosphate buffered saline at pH 7.4 at 200 uM after 24 hrs by UHPLC based chemiluminescent nitrogen detection method; format: physicochemical; conditions: read-out: Kinetic_solubility
# [8] = Ratio of EC50 for antiproliferative activity against human HCT116 cells after 72 hrs by Celltiter-Glo reagent based assay to IC50 for inhibition of full length human recombinant His-tagged CDK8/Cyclin C expressed in baculovirus expression system by fluorescence polarization assay; parameters: species or system HCT-116
# [9] = target: Glycogen synthase kinase-3 alpha (Homo sapiens) (UniProt P49840); assay: Inhibition of recombinant GSK3alpha (unknown origin) at 0.1 uM relative to control
# Sequence of Glycogen synthase kinase-3 alpha (Homo sapiens) (P49840 2-483 limits assumed): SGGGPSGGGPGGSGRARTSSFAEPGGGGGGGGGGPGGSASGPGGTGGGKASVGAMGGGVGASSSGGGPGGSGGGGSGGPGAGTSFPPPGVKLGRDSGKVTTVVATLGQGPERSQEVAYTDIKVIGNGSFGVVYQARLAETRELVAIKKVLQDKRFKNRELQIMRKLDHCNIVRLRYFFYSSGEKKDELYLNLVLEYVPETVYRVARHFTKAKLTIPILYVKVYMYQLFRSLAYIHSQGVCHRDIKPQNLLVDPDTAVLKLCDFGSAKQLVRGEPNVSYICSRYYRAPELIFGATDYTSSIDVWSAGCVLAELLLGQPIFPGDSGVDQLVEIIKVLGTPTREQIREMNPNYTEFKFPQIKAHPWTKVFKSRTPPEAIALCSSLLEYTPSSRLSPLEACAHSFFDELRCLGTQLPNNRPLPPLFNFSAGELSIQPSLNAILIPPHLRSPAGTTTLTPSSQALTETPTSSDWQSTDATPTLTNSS
# Method in brief: (§1)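 Single-concentration screen at 0.1 μM within a 52-kinase selectivity panel, with percent inhibition reported for each kinase.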
# [10] = target: CDK9/cyclin T1 (Homo sapiens) (UniProt O60563+P50750); assay: Inhibition of full length human recombinant His-tagged CDK9/Cyclin T expressed in baculovirus expression system using Cdk7/9tide as substrate at 0.1 uM by adapta assay relative to control
# Method in brief: (§2)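 Single-point kinase selectivity screen at 0.1 μM compound across a panel of 52 kinases, recorded as percent inhibition for each kinase.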
# [11] = target: T1, Homeodomain-interacting protein kinase 4 (Homo sapiens) (UniProt Q8NE63); assay: Inhibition of full length human recombinant N-terminal GST-tagged HIPK4 expressed in baculovirus expression system using Ser/Thr peptide 18 substrate at 0.1 uM by Z-Lyte assay relative to control; method in brief: as §1
# T1 sequence (whole entry): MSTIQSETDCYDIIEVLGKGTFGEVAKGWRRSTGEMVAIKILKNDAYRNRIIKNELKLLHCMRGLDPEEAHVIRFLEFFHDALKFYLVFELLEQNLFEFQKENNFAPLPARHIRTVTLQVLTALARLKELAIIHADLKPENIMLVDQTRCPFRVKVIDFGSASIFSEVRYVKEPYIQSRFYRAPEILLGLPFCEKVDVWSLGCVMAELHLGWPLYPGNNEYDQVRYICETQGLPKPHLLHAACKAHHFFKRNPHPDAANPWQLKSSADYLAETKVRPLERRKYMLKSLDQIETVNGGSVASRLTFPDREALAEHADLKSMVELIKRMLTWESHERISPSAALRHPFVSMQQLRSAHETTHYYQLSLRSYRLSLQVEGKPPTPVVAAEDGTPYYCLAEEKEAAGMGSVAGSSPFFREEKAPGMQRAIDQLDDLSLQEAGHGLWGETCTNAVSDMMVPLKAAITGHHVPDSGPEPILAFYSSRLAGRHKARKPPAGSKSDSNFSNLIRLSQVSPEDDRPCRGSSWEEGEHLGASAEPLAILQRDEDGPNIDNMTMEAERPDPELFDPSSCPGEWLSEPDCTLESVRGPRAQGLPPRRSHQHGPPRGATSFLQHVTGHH
# [12] = target: PAS domain-containing serine/threonine-protein kinase (Homo sapiens) (UniProt Q96RG2); assay: Inhibition of human recombinant GST-tagged PASK (879 to 1323 residues) expressed in baculovirus expression system at 0.1 uM relative to control; method in brief: as §2
# Sequence of PAS domain-containing serine/threonine-protein kinase (Homo sapiens) (Q96RG2 whole entry, the tested form may be a part): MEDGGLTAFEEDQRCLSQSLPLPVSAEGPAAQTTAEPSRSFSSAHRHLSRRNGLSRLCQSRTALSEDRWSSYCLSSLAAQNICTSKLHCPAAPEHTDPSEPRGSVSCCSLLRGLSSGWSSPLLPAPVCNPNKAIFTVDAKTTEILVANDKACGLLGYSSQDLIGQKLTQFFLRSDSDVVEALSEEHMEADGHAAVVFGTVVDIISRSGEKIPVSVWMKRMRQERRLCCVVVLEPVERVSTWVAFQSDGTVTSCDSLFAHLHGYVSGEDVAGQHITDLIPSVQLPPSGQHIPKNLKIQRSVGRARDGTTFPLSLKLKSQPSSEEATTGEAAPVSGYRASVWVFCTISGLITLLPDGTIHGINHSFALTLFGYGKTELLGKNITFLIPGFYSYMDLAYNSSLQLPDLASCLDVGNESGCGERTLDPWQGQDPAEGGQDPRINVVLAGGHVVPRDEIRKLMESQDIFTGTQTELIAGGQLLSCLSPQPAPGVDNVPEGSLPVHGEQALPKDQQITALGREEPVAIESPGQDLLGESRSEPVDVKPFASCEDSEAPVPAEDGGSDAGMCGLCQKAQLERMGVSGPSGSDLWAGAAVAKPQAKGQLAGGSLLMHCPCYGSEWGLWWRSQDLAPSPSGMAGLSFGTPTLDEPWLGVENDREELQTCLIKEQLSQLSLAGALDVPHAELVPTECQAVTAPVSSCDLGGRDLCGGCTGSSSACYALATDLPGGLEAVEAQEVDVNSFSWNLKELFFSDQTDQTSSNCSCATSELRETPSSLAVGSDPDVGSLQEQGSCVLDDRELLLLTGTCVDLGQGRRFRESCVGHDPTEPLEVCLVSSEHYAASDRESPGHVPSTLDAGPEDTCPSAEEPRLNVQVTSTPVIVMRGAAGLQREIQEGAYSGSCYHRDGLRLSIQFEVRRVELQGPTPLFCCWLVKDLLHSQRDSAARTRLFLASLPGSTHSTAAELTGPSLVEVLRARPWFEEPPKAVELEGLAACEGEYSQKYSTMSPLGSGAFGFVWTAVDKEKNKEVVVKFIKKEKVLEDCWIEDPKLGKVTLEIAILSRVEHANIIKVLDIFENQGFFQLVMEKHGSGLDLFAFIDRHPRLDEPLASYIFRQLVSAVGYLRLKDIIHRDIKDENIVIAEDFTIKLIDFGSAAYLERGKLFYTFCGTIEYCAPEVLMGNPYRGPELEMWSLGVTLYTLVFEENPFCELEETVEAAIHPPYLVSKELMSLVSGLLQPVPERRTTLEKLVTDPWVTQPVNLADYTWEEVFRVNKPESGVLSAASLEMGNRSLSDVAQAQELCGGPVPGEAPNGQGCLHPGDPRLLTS
# [13] = target: Serine/threonine-protein kinase Nek4 (Homo sapiens) (UniProt P51957); assay: Inhibition of full length human recombinant GST-tagged NEK4 expressed in baculovirus expression system using Ser/Thr peptide 17 substrate at 0.1 uM by Z-Lyte assay relative to control; method in brief: as §2
# Sequence of Serine/threonine-protein kinase Nek4 (Homo sapiens) (P51957 whole entry, looked up): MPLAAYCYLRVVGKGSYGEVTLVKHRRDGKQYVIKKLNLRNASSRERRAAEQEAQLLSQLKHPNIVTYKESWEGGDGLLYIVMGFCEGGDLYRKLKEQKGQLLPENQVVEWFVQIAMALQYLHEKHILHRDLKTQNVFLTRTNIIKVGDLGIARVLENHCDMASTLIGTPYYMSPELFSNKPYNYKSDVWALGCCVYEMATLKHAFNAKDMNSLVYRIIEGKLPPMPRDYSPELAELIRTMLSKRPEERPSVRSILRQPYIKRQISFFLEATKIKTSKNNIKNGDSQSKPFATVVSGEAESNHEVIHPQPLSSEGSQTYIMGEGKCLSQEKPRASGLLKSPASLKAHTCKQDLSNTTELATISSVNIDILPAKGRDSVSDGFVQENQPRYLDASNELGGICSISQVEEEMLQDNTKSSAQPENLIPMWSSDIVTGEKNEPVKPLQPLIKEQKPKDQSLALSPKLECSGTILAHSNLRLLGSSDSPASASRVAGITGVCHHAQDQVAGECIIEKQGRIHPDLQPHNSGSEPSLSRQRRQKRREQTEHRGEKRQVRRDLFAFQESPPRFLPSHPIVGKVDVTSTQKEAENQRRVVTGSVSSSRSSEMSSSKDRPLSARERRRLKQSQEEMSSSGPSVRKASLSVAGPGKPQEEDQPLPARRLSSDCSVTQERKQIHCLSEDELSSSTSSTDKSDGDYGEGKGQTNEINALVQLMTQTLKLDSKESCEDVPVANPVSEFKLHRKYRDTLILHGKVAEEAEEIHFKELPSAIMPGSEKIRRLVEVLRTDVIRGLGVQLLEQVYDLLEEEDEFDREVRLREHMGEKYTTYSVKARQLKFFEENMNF
# HCT-116 [14] = assay: Antiproliferative activity against CDK8 knockout human HCT116 cells after 72 hrs by Celltiter-Glo reagent based assay; format: functional, cell-based
# Method in brief: (§3)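 HCT-116 CDK8 knockout and CDK8/CDK19 double knockout clones, derived from wild-type HCT-116, were incubated alongside the parent line with varying concentrations of compound. Cell viability was read at 72 h to give growth-inhibition curves.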
# HCT-116 [15] = assay: Antiproliferative activity against CDK8/CDK19 double knockout human HCT116 cells after 72 hrs by Celltiter-Glo reagent based assay; format: functional, cell-based; method in brief: as §3
# CDK9/cyclin T1 = CDK9/cyclin T1 (Homo sapiens, UniProt P50750); assay: Inhibition of full length human recombinant His-tagged CDK9/Cyclin T expressed in baculovirus expression system using Cdk7/9tide as substrate by adapta assay
# Sequence of CDK9/cyclin T1 (O60563 whole entry): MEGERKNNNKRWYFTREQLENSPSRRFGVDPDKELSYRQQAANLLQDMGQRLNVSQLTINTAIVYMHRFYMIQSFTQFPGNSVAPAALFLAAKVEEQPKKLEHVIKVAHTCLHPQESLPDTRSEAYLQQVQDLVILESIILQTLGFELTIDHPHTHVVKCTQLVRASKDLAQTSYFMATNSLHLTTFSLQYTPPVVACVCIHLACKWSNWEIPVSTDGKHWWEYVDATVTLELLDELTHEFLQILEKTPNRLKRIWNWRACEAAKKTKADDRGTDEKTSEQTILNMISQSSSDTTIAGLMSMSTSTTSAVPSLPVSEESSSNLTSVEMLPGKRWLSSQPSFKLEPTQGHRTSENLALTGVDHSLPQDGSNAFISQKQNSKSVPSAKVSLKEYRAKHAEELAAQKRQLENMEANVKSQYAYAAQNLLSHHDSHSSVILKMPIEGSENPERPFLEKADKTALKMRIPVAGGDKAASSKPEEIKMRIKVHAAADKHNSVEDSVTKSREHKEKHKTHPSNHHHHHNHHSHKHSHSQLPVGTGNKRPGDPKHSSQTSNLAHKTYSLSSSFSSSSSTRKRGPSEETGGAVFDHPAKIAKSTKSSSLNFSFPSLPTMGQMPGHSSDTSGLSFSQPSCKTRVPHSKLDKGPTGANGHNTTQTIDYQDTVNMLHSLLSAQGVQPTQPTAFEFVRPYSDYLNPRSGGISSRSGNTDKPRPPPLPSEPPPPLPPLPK
# Sequence of CDK9/cyclin T1 (P50750 whole entry): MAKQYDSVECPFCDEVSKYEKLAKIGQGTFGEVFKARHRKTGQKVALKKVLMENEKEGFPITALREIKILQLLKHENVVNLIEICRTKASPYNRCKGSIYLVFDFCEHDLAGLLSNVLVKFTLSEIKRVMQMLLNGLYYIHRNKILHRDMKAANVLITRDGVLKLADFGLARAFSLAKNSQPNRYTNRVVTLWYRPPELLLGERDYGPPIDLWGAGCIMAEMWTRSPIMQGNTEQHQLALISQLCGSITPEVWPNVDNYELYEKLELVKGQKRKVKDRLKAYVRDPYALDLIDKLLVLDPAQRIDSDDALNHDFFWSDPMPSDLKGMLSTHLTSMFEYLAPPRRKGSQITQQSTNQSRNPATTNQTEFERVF
Compound,IC50 (CDK8/Cyclin C) [nM],Papp A→B [1] [×10⁻⁶ cm/s],fraction unbound [4],fraction unbound [5],fraction unbound [6],"solubility kinetic at 24 h, 200 µM [7] [µM]",other results
N#Cc1ccc(Oc2cncc3sc(-c4nnn[nH]4)cc23)cc1,1,2.5,,,,,EC50 [2]: > 10 µM; EC50 [3]: > 10 µM
NC(=O)c1ccc(Oc2cncc3sc(-c4nnn[nH]4)cc23)cc1,4.4,0.7,,,,,
O=C(NC1CC1)c1cc2c(Oc3ccc(Cl)cc3)cncc2s1,24,,0.007,0.008,0.009,,
Cc1ncc(Oc2ccc(Cl)cc2)c2cc(C(N)=O)sc12,8,,0.008,0.007,0.012,10,Ratio [8]: 1000; EC50 [2]: > 10 µM; EC50 [3]: 8.7 µM
CCNC(=O)c1cc2c(Oc3ccc(Cl)cc3)cncc2s1,16,,,,,,
Ic1ccc(Oc2cncc3sc(-c4nn[nH]n4)cc23)cc1,0.7,24,,,,,inhibition [9]: > 80%; inhibition [10]: > 30%; inhibition [11]: > 80%; inhibition [12]: > 50%; inhibition [13]: > 30%
Clc1ccc(Oc2cncc3sc(-c4nnn[nH]4)cc23)cc1,1.1,11,,,,,EC50 [2]: > 10 µM; EC50 [3]: > 10 µM
c1ccc(Oc2cncc3sc(-c4nn[nH]n4)cc23)cc1,8.3,4.1,,,,,
COC(=O)c1cc2c(Oc3ccc(Cl)cc3)cncc2s1,62,,,,,,
FC(F)(F)Oc1ccc(Oc2cncc3sc(-c4nnn[nH]4)cc23)cc1,1.1,24,,,,,EC50 [2]: > 10 µM; EC50 [3]: > 10 µM
CC(C)NC(=O)c1cc2c(Oc3ccc(Cl)cc3)cncc2s1,100,,,,,,
NC(=O)c1cc2c(Oc3ccc(Cl)cc3)cnc(Cl)c2s1,11,,,,,< 1,
CC(=O)Nc1ccc(Oc2cncc3sc(-c4nnn[nH]4)cc23)cc1,2,0.8,,,,,
CC(=O)c1cc2c(Oc3ccc(Cl)cc3)cncc2s1,32,,0.002,0.003,0.003,,
CN(C)C(=O)c1cc2c(Oc3ccc(Cl)cc3)cncc2s1,75,,,,,,
Cc1ccc(Oc2cncc3sc(C(N)=O)cc23)cc1,6,,0.041,0.028,0.039,< 1,
Fc1ccc(Oc2cncc3sc(-c4nnn[nH]4)cc23)cc1,5.5,9.1,,,,,

Compound,IC50 (CDK8/Cyclin C) [nM],Papp A→B [1] [×10⁻⁶ cm/s],fraction unbound [4],fraction unbound [5],fraction unbound [6],"solubility kinetic at 24 h, 200 µM [7] [µM]",other results
CN1CC[C@H](c2c(O)cc(O)c3c(=O)cc(-c4ccccc4Cl)oc23)[C@H](O)C1 [ALVOCIDIB],,,,,,,EC50 [2]: 0.034 µM
O=C(c1cc2c(Oc3ccc(Cl)cc3)cncc2s1)C1CC1,59,,,,,,
NC(=O)c1ccc(-c2ccc(Oc3cncc4sc(-c5nn[nH]n5)cc34)cc2)cc1,3,1.9,,,,,inhibition [9]: > 80%; inhibition [10]: > 50%; inhibition [11]: > 80%; inhibition [12]: > 80%; inhibition [13]: > 80%
NC(=O)c1ccc(Oc2cncc3sc(C(N)=O)cc23)cc1,21,,0.232,0.227,0.217,7,
Cc1ccc(Oc2cncc3sc(-c4nn[nH]n4)cc23)cc1,1.6,12,,,,,EC50 [2]: > 10 µM; EC50 [3]: > 10 µM
NC(=O)c1cc2c(Oc3ccc(Cl)cc3)cnc(N)c2s1,1.5,,0.023,0.0187,0.041,5.5,Activity (HCT-116 [14]): Active; Activity (HCT-116 [15]): Active; IC50 (CDK9/cyclin T1): 1100 nM; Ratio [8]: 1000; EC50 [2]: 6.7 µM; EC50 [3]: 5.4 µM
CCC(=O)c1cc2c(Oc3ccc(Cl)cc3)cncc2s1,29,,< 0.001,< 0.001,< 0.001,,
NC(=O)c1cc2c(Oc3ccc(Cl)cc3)cncc2s1,6.2,,,,,6.3,IC50 (CDK9/cyclin T1): 2200 nM
CC(=O)Nc1ccc(Oc2cncc3sc(C(N)=O)cc23)cc1,29,,0.152,0.09,0.204,18,
O=C(O)c1cc2c(Oc3ccc(Cl)cc3)cncc2s1,2.8,,0.003,0.002,0.003,,EC50 [2]: > 10 µM; EC50 [3]: > 10 µM
CNC(=O)c1cc2c(Oc3ccc(Cl)cc3)cncc2s1,8.2,,0.01,0.015,0.023,,
NC(=O)c1cc2c(Oc3ccc(Cl)cc3)cnc(F)c2s1,16,,,,,< 1,
COc1ccc(Oc2cncc3sc(C(N)=O)cc23)cc1,25,,0.06,0.064,0.098,10,
N#Cc1ccc(Oc2cncc3sc(C(N)=O)cc23)cc1,5.1,,0.127,0.153,0.109,8,
CNC(=O)c1cc2c(Oc3ccc(I)cc3)cncc2s1,5.3,,0.001,0.002,0.002,,
NC(=O)c1cc2c(Oc3ccc(OC(F)(F)F)cc3)cncc2s1,12,,0.032,0.021,0.028,< 1,EC50 [2]: > 10 µM; EC50 [3]: > 10 µM
